From ChEMBL document CHEMBL4196195, “( R)- N-(1-Methyl-2-hydroxyethyl)-13-( S)-methyl-arachidonamide (AMG315): A Novel Chiral Potent Endocannabinoid Ligand with Stability to Metabolizing Enzymes” (J Med Chem, 2018) come the findings set out here.

Data set [1] concerns the target Cannabinoid receptor 1 (Rattus norvegicus) (UniProt P20272). The data set is described as follows: Agonist activity at rat CB1 receptor expressed in HEK293 cells assessed as inhibition of forskolin-induced cAMP accumulation incubated for 30 mins relative to 500 nM CP-55,940. It counts as functional, cell-based.
Data set [2] has as its system Mus musculus. The data set is described as follows: Antiallodynic activity in CD1 mouse model of CFA-induced inflammatory pain assessed as increase in CFA-reduced mechanical paw withdrawal threshold at 20 mg/kg, ip measured at 30 mins post injection. In kind it is functional, organism-based. The gist of the method: (§1)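 Adult male mice (39 ± 10 g), wild-type CD1 or CB1 KO on CD1 background, single housed. CFA:saline 1:1 (20 μL) injected intraplantar into right hind paw; 48 h allowed before dosing. Drug given ip in 5 mL/kg, vehicle group included. Electronic von Frey (90 g probe) after ≥30 min habituation, read in duplicate per paw, at baseline, 48 h post-CFA and 10, 30, 60, 120 min post-dose. Two-way mixed ANOVA with Bonferroni post hoc tests.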

For data set [3], the target named is Cannabinoid receptor 2 (Mus musculus, UniProt P47936). The data set is described as follows: Displacement of [3H]CP-55,940 from mouse CB2 receptor expressed in HEK293 cell membranes in absence of FAAH inhibitor PMSF by radioligand binding assay. The gist of the method:
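Membranes from HEK293 cells expressing human or mouse CB2 (preparations lacking FAAH activity), competing against [3H]CP-55,940. IC50 by nonlinear regression, converted to Ki. Three independent experiments run in triplicate; Ki is the mean of the three.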

Data set [4] relates to Mus musculus. The data set is described as follows: Antiallodynic activity in CD1 mouse model of CFA-induced inflammatory pain assessed as increase in CFA-reduced mechanical paw withdrawal threshold at 20 mg/kg, ip measured at 10 mins post injection. In kind it is functional, organism-based. The gist of the method:
as §1

In data set [5] the target is T1, FAAH (fatty-acid amide hydrolase 1) (Rattus norvegicus, UniProt P97612).
T1 sequence (P97612 whole entry): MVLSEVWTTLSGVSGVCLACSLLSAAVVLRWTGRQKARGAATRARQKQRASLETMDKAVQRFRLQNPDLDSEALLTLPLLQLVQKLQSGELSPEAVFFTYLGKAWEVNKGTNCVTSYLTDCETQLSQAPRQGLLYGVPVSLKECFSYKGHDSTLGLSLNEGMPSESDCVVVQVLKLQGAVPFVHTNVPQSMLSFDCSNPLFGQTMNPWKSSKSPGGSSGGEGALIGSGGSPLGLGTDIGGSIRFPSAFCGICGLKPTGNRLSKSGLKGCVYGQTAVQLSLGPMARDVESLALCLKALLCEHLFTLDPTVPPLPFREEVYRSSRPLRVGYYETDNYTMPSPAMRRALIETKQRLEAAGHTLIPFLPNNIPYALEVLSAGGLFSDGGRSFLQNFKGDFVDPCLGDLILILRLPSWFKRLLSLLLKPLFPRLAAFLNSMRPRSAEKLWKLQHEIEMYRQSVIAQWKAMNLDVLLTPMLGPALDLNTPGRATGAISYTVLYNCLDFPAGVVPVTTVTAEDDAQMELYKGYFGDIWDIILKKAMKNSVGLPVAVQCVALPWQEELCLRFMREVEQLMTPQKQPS
Nature of the data set: Stability assessed as half life for rat FAAH-mediated compound hydrolysis by LC-MS/MS analysis. In kind it is ADME. The conditions noted are these: rat FAAH (fatty-acid amide hydrolase 1). The gist of the method:
(§2)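 Expressed, partially purified rat or human FAAH incubated with compound, or AEA as reference substrate, for 30 min. Aliquots at time points quenched in acetonitrile to precipitate protein. Remaining compound measured by LC-MS/MS on a cyano column with 10 mM ammonium acetate pH 7.3/methanol at 0.5 mL/min.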

In data set [6] the target is T2, FAAH (fatty-acid amide hydrolase 1) (Homo sapiens, UniProt O00519).
T2 sequence (O00519 whole entry): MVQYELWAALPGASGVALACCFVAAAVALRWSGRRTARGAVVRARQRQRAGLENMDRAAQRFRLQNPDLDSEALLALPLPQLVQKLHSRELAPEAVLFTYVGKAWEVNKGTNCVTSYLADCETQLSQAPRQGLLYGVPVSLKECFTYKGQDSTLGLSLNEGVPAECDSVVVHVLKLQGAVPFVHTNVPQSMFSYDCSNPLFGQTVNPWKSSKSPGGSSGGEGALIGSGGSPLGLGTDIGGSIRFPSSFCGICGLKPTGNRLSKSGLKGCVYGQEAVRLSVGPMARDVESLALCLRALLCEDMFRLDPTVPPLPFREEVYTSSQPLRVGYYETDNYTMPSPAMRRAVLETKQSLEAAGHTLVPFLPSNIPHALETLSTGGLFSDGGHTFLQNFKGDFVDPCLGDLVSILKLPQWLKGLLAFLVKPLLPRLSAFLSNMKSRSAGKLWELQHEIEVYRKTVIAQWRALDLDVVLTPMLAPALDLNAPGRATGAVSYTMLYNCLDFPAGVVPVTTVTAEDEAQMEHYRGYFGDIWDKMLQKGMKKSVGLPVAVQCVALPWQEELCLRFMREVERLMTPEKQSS
The data set is described as follows: Stability assessed as half life for human FAAH-mediated compound hydrolysis by LC-MS/MS analysis. The conditions noted are these: human FAAH (fatty-acid amide hydrolase 1). It counts as ADME. The gist of the method:
as §2

Data set [7] has as its target T1, FAAH (fatty-acid amide hydrolase 1). The data set is described as follows: Stability assessed as rat FAAH-mediated compound hydrolysis by LC-MS/MS analysis. In kind it is ADME. Particulars: rat FAAH (fatty-acid amide hydrolase 1), read-out: Stability. In outline:
as §2

Data set [8] addresses T3, Cannabinoid receptor 1 (Rattus norvegicus, UniProt P20272). The data set is described as follows: Agonist activity at rat CB1 receptor expressed in HEK293 cells assessed as inhibition of forskolin-induced cAMP accumulation incubated for 30 mins. It counts as functional, cell-based. The conditions noted are these: read-out: EC50. The gist of the method: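 HEK293 cells stably expressing rCB1, harvested with nonenzymatic dissociation reagent, washed in HBSS, 1000–1500 cells/well. Test compound at various concentrations with forskolin (2 μM final) in stimulation buffer, 30 min at room temperature. cAMP read by TR-FRET (Eu-cAMP tracer plus ULight anti-cAMP, 60 min room temperature). Forskolin-stimulated cAMP set to 100%. EC50 from nonlinear regression; two independent experiments in triplicate.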

Data set [9] has as its target T3, Cannabinoid receptor 1. Nature of the data set: Displacement of [3H]CP-55,940 from CB1 receptor in rat brain membranes in absence of FAAH inhibitor PMSF by radioligand binding assay. It counts as cell membranes, Membrane.
Data set [10] deals with T2, FAAH (fatty-acid amide hydrolase 1). The data set is described as follows: Stability assessed as human FAAH-mediated compound hydrolysis by LC-MS/MS analysis. The conditions noted are these: human FAAH (fatty-acid amide hydrolase 1), read-out: Stability. In kind it is ADME. The gist of the method: as §2
Data set [11] deals with Cannabinoid receptor 2 (Homo sapiens, UniProt P34972). The data set is described as follows: Displacement of [3H]CP-55,940 from human CB2 receptor expressed in HEK293 cell membranes in absence of FAAH inhibitor PMSF by radioligand binding assay.
For data set [12], the target named is T4, Prostaglandin G/H synthase 2 (Mus musculus, UniProt Q05769).
T4 sequence (Q05769 whole entry): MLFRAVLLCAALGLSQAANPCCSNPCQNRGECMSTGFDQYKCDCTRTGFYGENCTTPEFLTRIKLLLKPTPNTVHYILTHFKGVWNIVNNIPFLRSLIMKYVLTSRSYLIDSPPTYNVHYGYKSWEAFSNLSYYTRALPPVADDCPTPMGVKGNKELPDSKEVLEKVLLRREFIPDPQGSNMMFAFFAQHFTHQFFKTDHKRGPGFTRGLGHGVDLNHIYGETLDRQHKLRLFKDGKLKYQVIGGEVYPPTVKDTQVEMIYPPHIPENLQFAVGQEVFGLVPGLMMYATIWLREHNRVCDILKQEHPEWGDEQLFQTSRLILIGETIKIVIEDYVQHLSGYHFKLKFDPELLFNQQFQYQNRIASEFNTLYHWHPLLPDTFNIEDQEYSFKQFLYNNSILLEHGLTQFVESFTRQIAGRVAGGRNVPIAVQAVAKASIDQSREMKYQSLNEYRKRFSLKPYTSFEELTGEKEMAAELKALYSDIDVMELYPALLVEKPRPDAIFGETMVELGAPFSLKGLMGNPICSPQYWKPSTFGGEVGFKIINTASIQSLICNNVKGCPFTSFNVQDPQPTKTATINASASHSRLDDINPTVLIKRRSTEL
Nature of the data set: Stability assessed as mouse COX2-mediated compound oxidation by measuring oxygen consumption by polarographic assay. In kind it is ADME.

Data set [13] has as its target T3, Cannabinoid receptor 1. Nature of the data set: Displacement of [3H]CP-55,940 from CB1 receptor in rat brain membranes in presence of FAAH inhibitor PMSF by radioligand binding assay. In kind it is cell membranes, Membrane.

Activity calls are given as the source filed them.

T3 sequence (P20272 whole entry): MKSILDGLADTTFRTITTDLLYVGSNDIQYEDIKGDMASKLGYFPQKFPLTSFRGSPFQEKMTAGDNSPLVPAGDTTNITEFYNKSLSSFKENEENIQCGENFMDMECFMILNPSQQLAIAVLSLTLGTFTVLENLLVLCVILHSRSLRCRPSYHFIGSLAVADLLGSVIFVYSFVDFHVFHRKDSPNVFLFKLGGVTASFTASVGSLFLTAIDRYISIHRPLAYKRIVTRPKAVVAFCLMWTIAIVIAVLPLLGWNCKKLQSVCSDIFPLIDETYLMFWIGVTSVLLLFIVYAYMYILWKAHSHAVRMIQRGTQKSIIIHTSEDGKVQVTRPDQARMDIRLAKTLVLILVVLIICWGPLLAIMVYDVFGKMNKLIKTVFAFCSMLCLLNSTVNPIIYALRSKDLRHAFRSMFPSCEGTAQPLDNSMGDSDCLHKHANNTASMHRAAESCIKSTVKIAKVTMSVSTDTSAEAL
Sequence of Cannabinoid receptor 2 (Mus musculus, UniProt P47936) (P47936 whole entry): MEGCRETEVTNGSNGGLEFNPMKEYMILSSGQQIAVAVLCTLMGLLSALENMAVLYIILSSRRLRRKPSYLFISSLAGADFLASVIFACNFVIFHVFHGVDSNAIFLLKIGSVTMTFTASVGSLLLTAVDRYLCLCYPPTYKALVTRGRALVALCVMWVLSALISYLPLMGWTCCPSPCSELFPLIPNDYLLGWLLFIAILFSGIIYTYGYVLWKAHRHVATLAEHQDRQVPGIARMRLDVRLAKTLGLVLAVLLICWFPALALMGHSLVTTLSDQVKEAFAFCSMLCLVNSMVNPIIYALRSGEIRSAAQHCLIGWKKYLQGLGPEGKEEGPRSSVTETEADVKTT
Sequence of Cannabinoid receptor 1 (Rattus norvegicus) (P20272 whole entry): as the sequence (P20272 whole entry) above
Sequence of Cannabinoid receptor 2 (Homo sapiens, UniProt P34972) (P34972 whole entry): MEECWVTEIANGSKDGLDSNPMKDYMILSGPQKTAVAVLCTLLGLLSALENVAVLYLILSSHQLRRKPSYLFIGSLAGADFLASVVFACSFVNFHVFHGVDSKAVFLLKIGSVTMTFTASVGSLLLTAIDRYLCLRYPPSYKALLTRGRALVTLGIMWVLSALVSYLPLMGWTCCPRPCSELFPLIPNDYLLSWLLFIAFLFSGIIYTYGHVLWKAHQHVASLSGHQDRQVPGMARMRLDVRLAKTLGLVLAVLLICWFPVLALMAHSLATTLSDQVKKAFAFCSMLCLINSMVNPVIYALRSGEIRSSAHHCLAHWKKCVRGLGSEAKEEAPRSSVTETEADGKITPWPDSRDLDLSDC

Turning to `CCCCC/C=C\C/C=C\C/C=C\C/C=C\CCCC(=O)NCCO` [ANANDAMIDE], the Emax in [1] was determined as 61%. Also, the outcome with Mus musculus [2] was inactive. The Ki on Cannabinoid receptor 2 [3] was more than 1000 nM. In addition, the result in the data set on Mus musculus [4] was Active. In addition, the half-life in data set [5] was determined as 12.1 min; in data set [6] it was 13.2 min.
With `CCCCC/C=C\C/C=C\C/C=C\[C@H](C)/C=C\CCCC(=O)N[C@H](C)CO`, the half-life in data set [7] and in data set [10] was 30 min throughout. Besides, in data set [1], the Emax came to 100%. For the same compound, the EC50 at Cannabinoid receptor 1 [8] was determined as 28.4 nM. Moreover, the Ki at Cannabinoid receptor 2 [3] is 19.8 nM; on Cannabinoid receptor 1 [9] it was 4.6 nM; at Cannabinoid receptor 2 [11], 12.8 nM; at Cannabinoid receptor 1 [13], 2.2 nM. Also, the Stability result in data set [12] is “Stable”.
